Data: PMC4349556 (Journal of pharmaceutical sciences, 2014)

Assays:
[1] = Plasma time course of anti-HIV drug combination lipid nanoparticles in primates; details: male, Macaca nemestrina (macaque), in vivo, sc
[2] = Drug incorporation efficiency into lipid-drug nanoparticles; assay type: physicochemical; details: for Drug incorporation (% total): anti-HIV drug combination LNPs (ATV+RTV+TFV) used in primates, preclinical scale; for Incorporation efficiency (%): DSPC:DSPE-mPEG2000 8:2, mean ± SD of 4
Procedure, shortened: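 Film rehydrated in 0.9% NaCl with 20 mM sodium bicarbonate (pH 7.4) at 60°C for 2 h, then sonicated or homogenized. 50 μL aliquot dialyzed (MWCO 6,000-8,000) against 1,000 mL pH 7.4 buffer; drug quantified by HPLC/MS/MS. Efficiency = incorporated/total loaded ×100%.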

[3] = Hydration of drug in buffer in the absence of lipids; assay type: physicochemical; details: after solvent removal and hydration in buffer
[4] = DPH fluorescence anisotropy: membrane fluidity and phase transition temperature; assay type: physicochemical; details: lipid-to-drug molar ratio 8:1
[5] = 12 HIV infected patients, prospective clinical study; cited from earlier work

Compound | AUC fraction (% total) 8-168 h [1] [%] | Drug incorporation (% total) [2] [%] | Incorporation efficiency (%) ([2]; lipid : drug 5 : 1 (mol/mol)) | Incorporation efficiency (%) ([2]; lipid : drug 8 : 1 (mol/mol)) | Incorporation efficiency (%) ([2]; lipid : drug 20 : 1 (mol/mol)) | Incorporation efficiency ([2]; range over lipid-to-drug molar ratios 5:1, 8:1 and 20:1) | Behaviour in the absence of lipids in the mixture [3] | Effect on DPH polarization / membrane order versus drug-free lipid control [4] | Lymph node intracellular drug levels lower than those in blood [5] [%] | Reduction of Tc versus control LNPs [4] [°C]
COC(=O)N[C@H](C(=O)N[C@@H](Cc1ccccc1)[C@@H](O)CN(Cc1ccc(-c2ccccn2)cc1)NC(=O)[C@@H](NC(=O)OC)C(C)(C)C)C(C)(C)C [Atazanavir (ATV), Atazanavir] | 95.3 | 85.5 ± 8.2 | 96.5 ± 2.6 | 96.2 ± 3.8 | 97.4 ± 1.8 | 96.2-97.4% | formed precipitates | less influence on the membrane order | ≤ 99 | 
CC(C)CN(C[C@@H](O)[C@H](Cc1ccccc1)NC(=O)O[C@H]1CO[C@H]2OCC[C@H]21)S(=O)(=O)c1ccc(N)cc1 [Darunavir (DRV), Darunavir] |  |  |  |  |  |  | formed precipitates | decreased the polarization of DPH |  | 1.6
CC(C)c1nc(CN(C)C(=O)N[C@H](C(=O)N[C@@H](Cc2ccccc2)C[C@H](O)[C@H](Cc2ccccc2)NC(=O)OCc2cncs2)C(C)C)cs1 [Ritonavir (RTV), ritonavir] | 80.4 |  |  |  |  |  |  |  |  | 
C[C@H](Cn1cnc2c(N)ncnc21)OCP(=O)(O)O [Tenofovir (TFV), tenofovir] | 97.4 | 6.1 ± 0.8 |  |  |  |  |  |  |  | 
